Experimental findings from ChEMBL document CHEMBL3351359, “Design and synthesis of novel 2,4-diaryl-5H-indeno[1,2-b]pyridine derivatives, and their evaluation of topoisomerase inhibitory activity and cytotoxicity” (Bioorg Med Chem, 2015) are described below.

Assay [1] concerns the target T1, DNA topoisomerase 1 (Homo sapiens) (UniProt P11387).
T1 sequence (whole entry): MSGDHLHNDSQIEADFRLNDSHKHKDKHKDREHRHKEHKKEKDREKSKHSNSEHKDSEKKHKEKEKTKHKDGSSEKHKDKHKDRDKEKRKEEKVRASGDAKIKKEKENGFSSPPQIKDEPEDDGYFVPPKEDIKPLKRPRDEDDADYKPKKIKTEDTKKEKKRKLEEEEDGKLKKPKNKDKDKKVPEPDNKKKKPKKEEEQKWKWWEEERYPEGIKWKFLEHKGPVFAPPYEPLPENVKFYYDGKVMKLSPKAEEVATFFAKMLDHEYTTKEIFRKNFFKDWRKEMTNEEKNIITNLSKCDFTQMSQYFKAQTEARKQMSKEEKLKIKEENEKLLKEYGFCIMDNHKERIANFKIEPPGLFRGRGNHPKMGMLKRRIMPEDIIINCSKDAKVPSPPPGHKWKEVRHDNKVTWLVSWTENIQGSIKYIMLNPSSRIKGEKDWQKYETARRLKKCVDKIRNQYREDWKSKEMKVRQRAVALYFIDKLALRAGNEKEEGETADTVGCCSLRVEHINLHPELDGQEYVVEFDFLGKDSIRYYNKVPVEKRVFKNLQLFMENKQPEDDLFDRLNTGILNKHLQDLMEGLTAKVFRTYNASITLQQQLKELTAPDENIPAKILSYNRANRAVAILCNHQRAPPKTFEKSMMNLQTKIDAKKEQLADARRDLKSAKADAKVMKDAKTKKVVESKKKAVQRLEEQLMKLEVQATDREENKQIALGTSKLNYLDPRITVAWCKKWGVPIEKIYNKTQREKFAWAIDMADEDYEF
As to the kind of experiment: Inhibition of human recombinant topoisomerase-1 assessed as conversion of super-coiled plasmid DNA pBR322 to relaxed DNA at 100 uM after 30 mins by ethidium bromide staining-based agarose gel electrophoresis relative to camptothecin.

Assay [2] addresses DNA topoisomerase 2-alpha (Homo sapiens) (UniProt P11388). In words: Inhibition of human recombinant topoisomerase-2 alpha assessed as conversion of super-coiled plasmid DNA pBR322 to relaxed DNA at 100 uM after 30 mins by ethidium bromide staining-based agarose gel electrophoresis relative to etoposide.
Assay [3] relates to DU-145. In words: Cytotoxicity against human DU145 cells after 2 days by CCK-8 assay. In kind it is functional, cell-based. The conditions noted are these: DU-145, 48 h. The gist of the method: (§1)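 Cells seeded at 2~4 × 10^4 per well, grown overnight in medium with 10% FBS at 37 °C, 5% CO2. On day 2, after 4 h FBS starvation, medium replaced with medium containing graded compound concentrations. On day 4, CCK-8 added for 4 h, then absorbance read at 450 nm. IC50 from four-parameter logistic fit. Mean ± S.D. of three experiments, each run in triplicate.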

For assay [4], the system named is MCF7. In words: Cytotoxicity against human MCF7 cells after 2 days by CCK-8 assay. In kind it is functional, cell-based. To be noted: MCF7, 48 h. Summed up:
as §1

Assay [5] addresses T1, DNA topoisomerase 1 (Homo sapiens). In words: Inhibition of human recombinant topoisomerase-1 assessed as conversion of super-coiled plasmid DNA pBR322 to relaxed DNA at 100 uM after 30 mins by ethidium bromide staining-based agarose gel electrophoresis (reference value: 51.5%). Summed up: (§2)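 Relaxation of supercoiled pBR322 (100 ng) by 0.4 units recombinant human topo I, with or without compound (20 mM DMSO stocks), for 30 min at 37 °C. Buffer: 10 mM Tris-HCl pH 7.9, 150 mM NaCl, 0.1% BSA, 1 mM spermidine, 5% glycerol. Stopped with sarcosyl. Run on 1% agarose in TAE at 15 V for 7 h, stained with ethidium bromide, bands quantified under UV.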

Assay [6] deals with DNA topoisomerase 2-alpha (Homo sapiens) (UniProt P11388). In words: Inhibition of human recombinant topoisomerase-2 alpha assessed as conversion of super-coiled plasmid DNA pBR322 to relaxed DNA at 100 uM after 30 mins by ethidium bromide staining-based agarose gel electrophoresis (reference value: 83.7%). The gist of the method: (§3)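 Supercoiled pBR322 (200 ng) incubated with 1 unit human topo IIα, with or without compound, for 30 min at 30 °C. Buffer: 10 mM Tris-HCl pH 7.9, 50 mM NaCl, 5 mM MgCl2, 1 mM EDTA, 1 mM ATP, 15 μg/mL BSA. Stopped with EDTA. Run on 1% agarose in TAE at 25 V for 4 h, stained with ethidium bromide, supercoiled DNA quantified under UV.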
Chain of DNA topoisomerase 2-alpha (Homo sapiens) (P11388 whole entry): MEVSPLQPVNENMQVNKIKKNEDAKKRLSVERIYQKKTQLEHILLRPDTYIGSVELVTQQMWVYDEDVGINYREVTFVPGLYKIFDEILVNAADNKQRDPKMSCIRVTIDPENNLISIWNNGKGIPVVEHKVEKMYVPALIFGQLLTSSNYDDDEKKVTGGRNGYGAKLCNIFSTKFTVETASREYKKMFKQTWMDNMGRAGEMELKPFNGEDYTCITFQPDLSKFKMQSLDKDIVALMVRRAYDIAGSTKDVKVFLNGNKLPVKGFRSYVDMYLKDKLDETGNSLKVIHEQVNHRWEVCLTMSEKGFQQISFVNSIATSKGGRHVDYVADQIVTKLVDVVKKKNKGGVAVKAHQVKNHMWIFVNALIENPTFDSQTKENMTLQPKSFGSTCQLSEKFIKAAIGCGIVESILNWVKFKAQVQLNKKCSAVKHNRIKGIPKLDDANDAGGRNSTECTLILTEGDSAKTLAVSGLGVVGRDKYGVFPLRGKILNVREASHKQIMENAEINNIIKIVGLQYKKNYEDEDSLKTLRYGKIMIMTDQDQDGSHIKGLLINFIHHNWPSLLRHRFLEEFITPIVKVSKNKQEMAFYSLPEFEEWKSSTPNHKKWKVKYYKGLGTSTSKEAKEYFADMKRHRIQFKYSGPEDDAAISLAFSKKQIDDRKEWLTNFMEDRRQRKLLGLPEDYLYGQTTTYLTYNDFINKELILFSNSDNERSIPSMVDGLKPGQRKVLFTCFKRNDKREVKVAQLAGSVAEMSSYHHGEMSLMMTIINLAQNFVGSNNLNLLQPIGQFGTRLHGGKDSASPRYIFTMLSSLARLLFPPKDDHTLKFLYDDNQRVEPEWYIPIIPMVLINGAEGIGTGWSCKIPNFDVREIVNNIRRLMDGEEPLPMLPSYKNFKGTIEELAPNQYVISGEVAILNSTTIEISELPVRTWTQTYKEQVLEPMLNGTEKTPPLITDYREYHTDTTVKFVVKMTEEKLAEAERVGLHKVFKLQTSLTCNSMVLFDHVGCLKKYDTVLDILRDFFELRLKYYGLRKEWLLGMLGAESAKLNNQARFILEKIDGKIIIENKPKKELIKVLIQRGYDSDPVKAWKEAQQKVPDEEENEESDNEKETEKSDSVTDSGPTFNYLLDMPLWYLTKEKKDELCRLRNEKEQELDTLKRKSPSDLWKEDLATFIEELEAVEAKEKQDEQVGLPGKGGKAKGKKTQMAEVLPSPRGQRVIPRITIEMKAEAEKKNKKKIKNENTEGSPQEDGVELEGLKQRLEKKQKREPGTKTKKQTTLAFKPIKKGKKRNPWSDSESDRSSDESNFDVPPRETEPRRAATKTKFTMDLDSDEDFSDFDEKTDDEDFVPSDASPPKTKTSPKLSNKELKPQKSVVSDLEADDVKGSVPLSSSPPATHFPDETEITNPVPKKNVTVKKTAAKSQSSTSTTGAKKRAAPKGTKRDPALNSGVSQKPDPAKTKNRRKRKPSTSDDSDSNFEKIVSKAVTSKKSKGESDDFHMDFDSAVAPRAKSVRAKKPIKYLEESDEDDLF

For assay [7] the target is unchanged. In words: Inhibition of human recombinant topoisomerase-2 alpha assessed as conversion of super-coiled plasmid DNA pBR322 to relaxed DNA at 20 uM after 30 mins by ethidium bromide staining-based agarose gel electrophoresis (reference value: 42.1%). Summed up: as §3
A short description of assay [8]: Cytotoxicity against human HCT15 cells after 2 days by CCK-8 assay. In kind it is functional, cell-based. The conditions noted are these: HCT-15, 48 h. The gist of the method:
as §1
For orientation: Tetrazolium assays rely on reduction of a dye to a coloured formazan, in cell work by metabolically active cells.

Assay [9] has as its system HeLa. In words: Cytotoxicity against human HeLa cells after 2 days by CCK-8 assay. The assay is classed as functional, cell-based. The conditions noted are these: 48 h. The gist of the method:
as §1

Assay [10] addresses DNA topoisomerase 2-alpha (Homo sapiens) (UniProt P11388). As to the kind of experiment: Inhibition of human recombinant topoisomerase-2 alpha assessed as conversion of super-coiled plasmid DNA pBR322 to relaxed DNA at 100 uM after 30 mins by ethidium bromide staining-based agarose gel electrophoresis (reference value: 87.8%). The gist of the method:
as §3

For assay [11], the target named is T1, DNA topoisomerase 1 (Homo sapiens). In words: Inhibition of human recombinant topoisomerase-1 assessed as conversion of super-coiled plasmid DNA pBR322 to relaxed DNA at 100 uM after 30 mins by ethidium bromide staining-based agarose gel electrophoresis (reference value: 62.9%). The gist of the method: as §2
For assay [12] the target is unchanged. As to the kind of experiment: Inhibition of human recombinant topoisomerase-1 assessed as conversion of super-coiled plasmid DNA pBR322 to relaxed DNA at 100 uM after 30 mins by ethidium bromide staining-based agarose gel electrophoresis (reference value: 45.2%). The gist of the method: as §2
The target of assay [13] is DNA topoisomerase 2-alpha (Homo sapiens) (UniProt P11388). In words: Inhibition of human recombinant topoisomerase-2 alpha assessed as conversion of super-coiled plasmid DNA pBR322 to relaxed DNA at 100 uM after 30 mins by ethidium bromide staining-based agarose gel electrophoresis (reference value: 32.4%). Summed up:
as §3

Assay [14] has the same target. In words: Inhibition of human recombinant topoisomerase-2 alpha assessed as conversion of super-coiled plasmid DNA pBR322 to relaxed DNA at 20 uM after 30 mins by ethidium bromide staining-based agarose gel electrophoresis (reference value: 46.7%). Summed up:
as §3

As for `c1ccc(-c2cc(-c3ccco3)nc3c2oc2ccccc23)cc1`, the Ratio in [1] was less than 0.2; in assay [2], 1.11.

Take `c1csc(-c2cc(-c3ccoc3)c3c(n2)-c2ccccc2C3)c1`: the IC50 is 37.3 µM in assay [3], greater than 50 µM in assay [4], 34.6 µM in assay [8] and greater than 50 µM in assay [9]. The Ratio was less than 0.2 in assay [1] and 1.19 in assay [2]. Further, the inhibition is 1.7% in assay [5], 100% in assay [6] and 66.7% in assay [7].

Regarding `c1csc(-c2cc(-c3cccs3)c3c(n2)-c2ccccc2C3)c1`, the IC50 in assay [3], in assay [4] and in assay [8] was greater than 50 µM in each case. In addition, the inhibition is 9.8% in assay [10] and 4.7% in [11].

In the case of `CC[C@@]1(O)C(=O)OCc2c1cc1n(c2=O)Cc2cc3ccccc3nc2-1` [CAMPTOTHECIN], the concentration for half-maximal inhibition (IC50) in assay [3] was found to be 0.11 µM; in assay [4], 0.08 µM; in assay [8], 0.26 µM.

With `c1ccc(-c2cc(-c3ccco3)c3c(n2)-c2ccccc2C3)nc1`, the inhibition in assay [12] is 0.6%; in [13] it was 17.7%.

With `c1ccc(-c2cc(-c3ccccn3)nc3c2oc2ccccc23)cc1`, the Ratio in assay [1] was 1.15; in assay [2], less than 0.2.

In the case of `c1ccc(-c2cc(-c3ccccn3)nc3c2Cc2ccccc2-3)cc1`, the inhibition in assay [12] worked out at 0%; in assay [13] it was 12.3%.

Take `c1ccc(-c2cc(-c3ccco3)c3oc4ccccc4c3n2)cc1`: the fold change (FC) in [1] is less than 0.2. Also, the Ratio in [2] turned out to be 1.24.

Turning to `c1ccc(-c2cc(-c3cccnc3)nc3c2COc2ccccc2-3)nc1`, the Ratio in assay [1] is 1.58; in assay [2], less than 0.2.

Consider `c1ccc(-c2cc(-c3ccco3)c3c(n2)-c2ncccc2CC3)nc1`, for which the Ratio was 1.25 in assay [1] and less than 0.2 in assay [2].

As for `c1coc(-c2cc(-c3ccco3)c3oc4ccccc4c3n2)c1`, the fold change (FC) in assay [1] came to 0.6. In [2], the Ratio was 1.11.

For `c1ccc(-c2cc(-c3ccsc3)c3c(n2)-c2ccccc2C3)nc1`, the inhibition in [10] was found to be 15%; in assay [11], 1.1%.

Regarding `c1ccc2c(c1)OCc1c(-c3ccsc3)cc(-c3ccsc3)nc1-2`, the Ratio in assay [1] stood at 1.42; in [2] it was 0.9.

As for `COc1cccc2c1C(=O)c1c(O)c3c(c(O)c1C2=O)C[C@@](O)(C(=O)CO)C[C@@H]3O[C@H]1C[C@H](N)[C@H](O)[C@H](C)O1` [DOXORUBICIN], the IC50 in assay [4] is 0.4 µM; in assay [8] it was 1.08 µM.

With `c1coc(-c2cc(-c3cccs3)nc3c2CCc2ccccc2-3)c1`, the Ratio is 0.97 in assay [1] and less than 0.2 in [2].

For the compound `c1ccc2c(c1)Cc1c(-c3ccoc3)cc(-c3ccsc3)nc1-2`, the concentration for half-maximal inhibition (IC50) is greater than 50 µM in assay [3], greater than 50 µM in assay [4], 20.6 µM in [8] and greater than 50 µM in [9]. For the same compound, the Ratio is less than 0.2 in assay [1] and 1.15 in assay [2]. Moreover, the figures for the inhibition in assay [5], in assay [6] and in assay [7] were 1.2%, 95.9% and 10.9%, respectively.

As to `c1coc(-c2cc(-c3ccoc3)c3c(n2)-c2ccccc2OC3)c1`, the Ratio stood at 1.2 in [1] and 0.89 in [2].

For the compound `c1csc(-c2cc(-c3ccsc3)c3c(n2)-c2ccccc2C3)c1`, the IC50 in assay [3], in [4] and in assay [8] was greater than 50 µM in each case. The Ratio in [1] was less than 0.2; in assay [2] it was 1.14. Moreover, the inhibition amounted to 100% in assay [10], 10.1% in assay [11] and 0% in assay [14].

Turning to `c1cncc(-c2cc(-c3ccoc3)c3c(n2)-c2ncccc2CC3)c1`, the results for the Ratio in [1] and in [2] were 1.36 and less than 0.2, respectively.

For `c1ccc(-c2cc(-c3ccsc3)nc3c2Cc2ccccc2-3)cc1`, the 50% inhibitory concentration (IC50) in assay [3], in assay [4] and in [8] was greater than 50 µM each time. Besides, the Ratio in assay [1] is less than 0.2; in assay [2], 0.83. For the same compound, the inhibition in [10] was 72.5%; in [11], 0.5%; in assay [14], 0%.

Regarding `c1ccc(-c2cc(-c3ccoc3)c3c(n2)-c2ccccc2C3)nc1`, the inhibition in assay [12] came to 8.6%; in assay [13], 17.5%.

Regarding `c1ccc(-c2cc(-c3cccnc3)c3c(n2)-c2ccsc2CC3)cc1`, the values for the Ratio in assay [1] and in assay [2] were 1.15 and less than 0.2, respectively.

On to `c1ccc(-c2cc(-c3ccsc3)nc3c2Cc2ccccc2-3)nc1`, for which the IC50 in assay [3], in assay [4] and in assay [8] was greater than 50 µM throughout. Moreover, the figures for the inhibition in assay [10] and in [11] were 3.2% and 3.5%, respectively.

Consider `c1csc(-c2cc(-c3ccoc3)c3c(n2)-c2ccccc2CC3)c1`, for which the Ratio in assay [1] is 0.53; in [2] it was less than 0.2.

As to `c1ccc(-c2cc(-c3ccsc3)nc3c2COc2ccccc2-3)cc1`, the Ratio in assay [1] was 1.67; in assay [2], 1.13.

Take `c1ccc(-c2cc(-c3cccs3)nc3c2Cc2ccccc2-3)cc1`: the half-maximal inhibitory concentration (IC50) in [3], in [4] and in assay [8] was greater than 50 µM throughout. In addition, the inhibition came to 56% in assay [10], 5.8% in [11] and 0% in assay [14].

Take `c1ccc(-c2cc(-c3cccs3)nc3c2Cc2ccccc2-3)nc1`: the IC50 is greater than 50 µM in [3], 43.3 µM in [4] and 9.63 µM in [8]. Further, the figures for the inhibition in assay [10] and in assay [11] were 18.1% and 4.5%, respectively.

`COc1cc([C@@H]2c3cc4c(cc3[C@@H](O[C@@H]3O[C@@H]5CO[C@@H](C)O[C@H]5[C@H](O)[C@H]3O)[C@H]3COC(=O)[C@H]23)OCO4)cc(OC)c1O` [ETOPOSIDE]: the IC50 stood at 0.73 µM in [4], 1.1 µM in assay [8] and 1.26 µM in assay [9].

Consider `c1cncc(-c2cc(-c3ccncc3)c3c(n2)-c2ccsc2CC3)c1`, for which the values for the Ratio in assay [1] and in assay [2] were 0.49 and less than 0.2, respectively.

For `c1ccc(-c2cc(-c3ccccn3)c3c(n2)-c2ccccc2C3)nc1`, the inhibition in assay [12] stood at 6.2%; in assay [13] it was 10.2%.

As to `c1csc(-c2cc(-c3ccsc3)nc3c2Cc2ccccc2-3)c1`, the half-inhibitory concentration (IC50) in [3], in [4] and in assay [8] was greater than 50 µM throughout. The inhibition in [10] came out at 17.8%; in assay [11] it was 4.1%.

One may read the IC50 as the concentration that inhibits the measured activity by half. Lower therefore signals greater potency. The term inhibition denotes the percentage by which the read-out fell short of the control.
